KCNK9 inh – KCNK9 potassium channel inhibitors, primary screen, HEK293 cells, thallium flux | FluxOR thallium flux fluorescence; active compounds read low | B-score at 10 µM | 1.2% of 310,000 active;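 active = ratio B-score over 3 SD below the library mean, with starting fluorescence within 5 SD of its mean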;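 also: negative B-score means less thallium flux so channel inhibition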
KCNK3 inh – human KCNK3 channel inhibitors, primary screen, CHO cells, FluxOR thallium flux, B-score; Potassium channel subfamily K member 3 (Homo sapiens), O14649; FluxOR fluorescence; active compounds read low; B-score at 10 µM; 0.84% of 340,000 active;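 active = B-score under library mean minus 4 SD, starting fluorescence ratio at most library mean plus 5 SD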;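 also: more negative B-score means stronger inhibition of thallium flux through KCNK3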
KCNQ1 pot – potentiators or activators of KCNQ1 channel, primary screen, cell-based, thallium flux, high-throughput | B-score at 10 µM | CHO-K1 KCNQ1, thallium flux FluxOR fluorescence; active compounds read high | Potassium voltage-gated channel subfamily KQT member 1 (Homo sapiens), P51787 | 0.35% of 310,000 active | AID 2648, 2010;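 active = fluorescence ratio B-score, a plate-corrected score, at least three library SD, with initial intensity B-score within 5 SD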
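Material: CHO-K1 cells stably expressing KCNQ1. Medium: assay buffer for compound exposure, DMSO matched across wells. Reagent: K+/Tl+ depolarizing stimulus. Compound dosing: single-concentration screen. Times: 37 °C overnight plating, 90-min dark dye load, 20-min compound pretreatment. Technique: FluxOR Tl+ flux fluorescence.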
KCNQ1 block – inhibitors of human KCNQ1 channel, primary screen, cell-based, thallium flux, high-throughput; CHO-K1 KCNQ1, FluxOR thallium flux fluorescence; active compounds read high; B-score at 10 µM; 1.3% of 310,000 active; AID 2642, 2010;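 active = compounds whose thallium flux B-score, printed positive for inhibition, exceeds three library SD while starting fluorescence stays within three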;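 also: channel opened by potassium depolarization with thallium stimulus after 20 min compound exposure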
hERG protect – hERG rescue from dofetilide block, primary screen, cell-based, CHO-hERG, FluxOR thallium flux, dofetilide IC70; Voltage-gated inwardly rectifying potassium channel KCNH2 (Homo sapiens), Q12809; dofetilide IC70 present; activation (rescue from dofetilide block), less the hit threshold, % at 10 µM; 0.51% of 310,000 active; AID 1511, 2009;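 active = activation above the mean of controls blocked by dofetilide plus 5 SD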;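 also: thallium influx through hERG after potassium depolarization seen as dye fluorescence rise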
Kir21 block – inhibitors of mouse Kir2.1 inward-rectifier potassium channel; HEK293-Kir2.1, FluxOR thallium flux fluorescence; active compounds read low; B-score at 10 µM; 0.85% of 310,000 active;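 active = fluorescence ratio B-score at or below minus 3 SD of library scores, with starting-brightness B-score within 2 SD, cut at about -4.2 in these data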;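 also: channel flux triggered by added potassium and thallium sulfate stimulus; B-score of peak minus minimum fluorescence over baseline after thallium stimulus; more negative B-score means stronger Kir2.1 block with less thallium influx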
Active calls of the source: *; i = inactive; / = no result given. Only some compounds are listed: those with a hit (about 3.7% of all), similar ones and a draw of the others.

SMILES	KCNK9 inh	KCNK3 inh	KCNQ1 pot	KCNQ1 block	hERG protect	Kir21 block
C=CCn1c(O)c(N=NC(=S)Nc2ccc(OC)cc2)c2ccccc21	i	i	17*	i	3	-5.3*
CC1CC(C)CN(C(=O)C2CCN(C(=O)Nc3ccccc3)CC2)C1 (stereo unspecified)	i	i	i	i	-12	-0.11
COc1ccc(Cc2nc3ccc(C(=O)NC(C)c4cnn(C)c4)cc3o2)cc1 (stereo unspecified)	i	i	i	i	-4	-1.3
Cc1ccc(NC(=S)N(CCCN2CCCC2)Cc2cccn2Cc2ccc(Cl)cc2)cc1C	i	i	i	i	-16	-0.84
Cc1ccc2nc(SC(C)C(=O)NCc3ccc4c(c3)OCO4)[nH]c2c1 (stereo unspecified)	i	i	i	i	19*	-1
CCN(CC)c1ccc2nc3ccc(N)cc3[n+](-c3ccccc3)c2c1	/	-9.2*	/	/	/	/
C/C(CC(=O)Nc1cc(Cl)ccc1C)=N\NC(N)=O	i	i	i	i	-7	1.3
CCN1C(=O)[C@H]2[C@H]3CN=C(SC)N3[C@@](Cc3ccccc3)(C(=O)OC)[C@H]2C1=O	/	i	/	/	/	/
O=C(Nc1ccccn1)c1cc(-c2cccnc2)nc2ccc(Br)cc12	-6.9*	i	i	i	-13	-0.4
Cc1cc(SCC(N)=O)nc(SCC(=O)c2ccccc2)n1	i	i	i	i	2	0.01
CC(=O)C(Cc1ccccc1)NC(=O)COC(=O)c1ccc(-n2cnnn2)cc1 (stereo unspecified)	/	i	/	/	/	/
O=C(CSc1ccccc1)N(c1ccc(Br)cc1)c1nccs1	i	i	i	i	-8	-5.2*
O=c1[nH]c(SCc2nc3ccccc3n2Cc2ccccc2)nc2ccccc12	i	i	i	i	-5	-0.07
COc1ccccc1CCN1CCCC(CN(C)Cc2ccc(OCCO)cc2)C1 (stereo unspecified)	i	i	i	i	-10	0.62
COc1ccc(CC(=O)Nc2ccc(/C(C)=N\NC(=O)c3ccc(Br)o3)cc2)cc1	i	i	i	i	-6	-0.07
Oc1oc(-c2ccc(Br)cc2)nc1/C=N/c1ccccn1	i	i	i	i	-7	0.11
COC(=O)c1sc(NC(=O)c2ccco2)nc1C	i	i	i	i	-5	-1.9
O=C(c1ccc(Cl)cc1)C1CCCN(Cc2cccn2-c2cccnc2)C1 (stereo unspecified)	i	i	i	i	-8	-2.8
O=C(CN1CCCc2ccccc21)N/N=C/c1c(O)ccc2ccccc12	i	i	i	7*	-5	0.08
CC(=O)c1cccc(NC(=O)C(=O)Nc2cccc3ccccc23)c1	i	i	i	i	5.2*	-1.2
CCCSc1nc(N)nc(-c2cccs2)c1C#N	-6.9*	i	i	i	-11	-0.28
Cc1ccc(CNC(=O)CNC(=O)c2ccco2)cc1	i	i	i	i	-7	-0.8
CN1/C(=C\C(=O)CSc2nnc(NCc3ccccc3)s2)C(C)(C)c2ccccc21	i	i	i	i	-28	-9.7*
c1ccc(-c2nnsc2-c2ncc[nH]2)cc1	i	i	i	i	4.7*	-1.2
CCCCNCC#CCOc1cc(C)ccc1C(C)C	i	i	i	i	-24	-4.7*
COc1ccc(OCCSc2ncccn2)cc1	i	i	i	i	-7	-0.8
COc1ccc(N=C(N)SCc2ccccn2)cc1	i	i	i	i	-4	-4.5*

Compound activity (PubChem BioAssay)
